Assay outcomes deposited in PubChem by several laboratories.
Sampled rows, rich in hits. Any-hit rate of the full collection: about 2.3%.
SR-BI uptake up = enhances SR-BI lipid uptake from DiI-HDL | CHO ldlA[mSR-BI] cells, DiI-HDL uptake fluorescence, 3 h; 100 = double the neutral-control signal | activation, % at 12.5 µM | 320,000 compounds, 0.096% hits;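 active means mean replicate activation of at least 60% and every replicate at or above 60%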;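 further: 0% = median plate neutral-control signal and 100% = twice that signal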
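Test system: SR-BI-overexpressing, LDLR-lacking CHO cells; Medium: Ham's F12 with 0.5% BSA, HEPES 25 mM, pH 7.4; Schedule: 3 h, 37 °C; Technique: bottom-read fluorescence, 550/595 nm.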
ATG4B inh = ATG4B (human) cysteine protease inhibition; inhibition, % at 8.33 µM; 340,000 compounds, 0.51% hits; Q9Y4P1; AID 504462; ATG4B cleavage of LC3-PLA2, NBD-HPC fluorescence, 1 h; in the data active means inhibition above about 40%
CAL PDZ FP-1 = blocks peptide binding to the human CAL PDZ domain. purified CAL PDZ, TMR-peptide fluorescence polarization, 1 h. Q9HD26. 300,000 compounds, 0.92% hits. inhibition, % at 24.9 µM;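 active means mean inhibition of at least 30% with at least half of replicates also reaching 30%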;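 further: 0% = DMSO neutral control and 100% = excess unlabeled competitor peptide PRC23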
SR-BI DiI inh = inhibitors of mouse SR-BI mediated HDL lipid uptake | Q61009 | ldlA[mSR-BI] CHO cells, DiI-HDL uptake fluorescence, 3 h | inhibition, % at 12.5 µM | 320,000 compounds, 0.96% hits;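 active means mean replicate inhibition of at least 70% and a set share of replicates each scoring 70 or more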;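 further: 0% = median of neutral control wells and 100% = median of positive control wells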
Target sequence (Q61009 whole entry, looked up): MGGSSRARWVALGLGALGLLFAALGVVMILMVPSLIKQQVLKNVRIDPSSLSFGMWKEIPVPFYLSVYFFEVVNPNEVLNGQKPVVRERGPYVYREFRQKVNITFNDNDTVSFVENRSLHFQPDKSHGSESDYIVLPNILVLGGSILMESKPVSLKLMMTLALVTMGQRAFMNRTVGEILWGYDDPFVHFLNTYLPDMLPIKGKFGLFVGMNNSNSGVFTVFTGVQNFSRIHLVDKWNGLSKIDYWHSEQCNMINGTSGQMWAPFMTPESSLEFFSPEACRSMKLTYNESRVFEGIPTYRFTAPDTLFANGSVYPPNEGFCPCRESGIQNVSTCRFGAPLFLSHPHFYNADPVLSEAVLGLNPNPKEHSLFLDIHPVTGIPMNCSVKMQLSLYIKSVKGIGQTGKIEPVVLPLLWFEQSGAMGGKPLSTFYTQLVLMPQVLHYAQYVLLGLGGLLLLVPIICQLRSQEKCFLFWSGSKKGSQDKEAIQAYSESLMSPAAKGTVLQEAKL
CAL PDZ FP-2 = inhibitors of human CAL PDZ peptide binding; Q9HD26; purified CAL PDZ, TMR-peptide fluorescence polarization, 1 h; inhibition, % at 20 µM; 330,000 compounds, 0.02% hits; AID 504414;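 active means highest replicate inhibition of at least 40%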;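 further: plate controls were DMSO neutral control wells for no effect and unlabeled competitor peptide control wells for full effect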
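Test system: purified CerCALP PDZ construct; Compound dosing: one concentration, 20 µM compound; Also added: TMR-labelled reporter peptide T*-PRC34 bound in PDZ groove; Read-out: inhibition from polarization loss; Controls: unlabelled peptide and DMSO controls; Signal: FP readout, S and P plane fluorescence; Incubation: 1 h at RT.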
* marks the source's active call; other numbers are inactive results; nt = not tested or not shown; + = active, no number.

SMILES	SR-BI uptake up	ATG4B inh	CAL PDZ FP-1	SR-BI DiI inh	CAL PDZ FP-2
CCN(CC)C(=O)c1sc(NC(=O)c2c(OC)cccc2OC)c(C#N)c1C	-84.7	-0.5	-4.5	93.9*	-0.5
COc1ccc2c(c1OC)C(=O)N1c3ccccc3C(=O)N(c3ccc(F)cc3)C21 (configuration not stated)	-44.0	37.2	1.5	44.0	nt
CCC(=O)N1CCN(c2ccccc2NC(=S)NC(=O)c2cccc([N+](=O)[O-])c2)CC1	-70.4	-3.1	-2.1	70.4*	-3.3
CCSc1nc(-c2ccccc2)c(C#N)c(=O)[nH]1	12.3	-0.4	-7.0	-12.3	-0.8
CN1C(=O)c2ccccc2C(C(=O)O)C1c1cn(C)c2ccccc12 (configuration not stated)	24.9	-10.2	41.5*	-24.9	nt
COc1ccc(-c2nc(NC(=O)C3CC(=O)N(c4ccc5c(c4)OCCO5)C3)sc2C)cc1 (configuration not stated)	-74.3	-5.0	-3.3	74.3*	-0.6
CSc1nc(NCCOCCO)c2sc3nc(-c4ccco4)c4c(c3c2n1)CCC4	26.4	-4.1	65.9*	-26.4	0.1
COc1ccc(NS(=O)(=O)c2cccc(C(=O)OCC(=O)N3CCN(c4ccc(OC)cc4)CC3)c2)cc1	-56.1	-2.3	-0.1	56.1	-1.7
COC(CNC(=O)c1ccc2nc(-c3ccccc3)c(-c3ccccc3)nc2c1)OC	-79.8	-13.2	-3.4	79.8*	-5.1
CN(C)CC1(C)Cc2ccsc2C1O (configuration not stated)	17.0	-1.1	-6.5	-17.0	-0.3
Cc1cccc(N2CCN(C(=O)c3cccc(S(=O)(=O)N4CCCCC4)c3)CC2)c1C	-2.9	0.0	69.0*	2.9	-0.1
COc1ccc(/C=N/NC(=O)c2ccoc2C)cc1OC	9.2	1.3	-11.6	-9.2	-0.3
O=C(c1ccc(S(=O)(=O)N2CCCC2)cc1)N1CCCCCC1	1.5	-10.1	66.9*	-1.5	-1.3
Cc1cccc(N2NC(=O)/C(=C/c3ccc(-c4ccc(Cl)c(C(=O)O)c4)o3)C2=O)c1	13.7	-0.3	96.8*	-13.7	-0.2
COc1ccc(CC(=O)Nc2ccc(-c3cn4ccc(C)cc4n3)cc2)cc1	-82.7	-9.1	-0.5	82.7*	0.7
Cn1cnc([N+](=O)[O-])c1Sc1nc(N)nc2c1ncn2Cc1ccccc1	7.2	2.4	-1.7	-7.2	0.0
CC(=O)Nc1cccc(OCC(=O)Nc2cccc(S(=O)(=O)N3CCCC3)c2)c1	449.5*	-1.9	nt	-449.5	-6.6
O=C(CSc1nc(-c2ccccc2)c(-c2ccccc2)[nH]1)NCC1CCCO1 (configuration not stated)	16.2	-2.7	-1.2	-16.2	-0.3
CCOc1ccc(-c2nnc(NC(=O)C3CCCC3)o2)cc1	nt	1.7	9.2	nt	-3.7
Cc1cc(C)cc(C(=O)Nc2ccc(N3CCCC3)cc2)c1	-87.5	-9.5	-0.2	87.5*	-1.2
CCCCC[C@H](O)/C=C/C1C(=O)C=C[C@H]1C/C=C\CCCC(=O)OC (some centres not stated)	12.9	-12.3	-5.3	-12.9	-0.7
CCC(=O)Nc1ccc(Cl)c(NC(=S)NC(=O)c2ccco2)c1	-95.6	-16.7	-9.1	95.6*	-2.4
CC(NC(=O)[C@H](C)NC(=O)[C@@H]1CSC2c3ccccc3C(=O)N21)c1ccccc1 (some centres not stated)	11.2	-11.1	nt	-11.2	0.1
C/C(=N\Nc1cc(C)nc(-c2ccccc2O)n1)c1ccccc1	-55.3	-4.7	-1.0	55.3	0.9
Cc1ccc(S(=O)(=O)N(C)C(C)CCc2ccco2)cc1 (configuration not stated)	9.9	20.0	+	-10.0	-1.0
SMILES	SR-BI uptake up	ATG4B inh	CAL PDZ FP-1	SR-BI DiI inh	CAL PDZ FP-2
Cc1ccc(C)c(S(=O)(=O)N2CCN(C(=O)Cc3sc(C)nc3-c3ccc(F)cc3)CC2)c1	7.4	-7.2	nt	-7.4	-1.4
Cc1ccc(-c2csc3ncnc(SCC(=O)NCC4CCCO4)c23)cc1 (configuration not stated)	-6.9	6.7	32.9*	6.9	-0.9
COc1ccc(NC(C)=O)cc1NC(C)c1nc2sc(C)c(C)c2c(=O)[nH]1 (configuration not stated)	-24.2	-9.2	59.1*	24.2	-1.8
CCCCCn1c(N)c(-c2nc3ccccc3s2)c2c([N+](=O)[O-])nn(CC)c(=O)c21	-82.8	-6.0	nt	82.8*	-2.1
Cc1nnnn1CC(=O)Nc1ccccc1[N+](=O)[O-]	13.2	-0.4	1.0	-13.2	-0.5
CCN(CC)S(=O)(=O)c1ccc(NC(=S)NC(=O)C2CCC2)cc1	-14.7	-12.2	54.4*	14.7	-0.6
COc1ccccc1CNC(=O)C(=O)Nc1ccc(C(=O)N2CCC(C)CC2)cc1	-11.1	10.4	-6.5	11.1	-0.6
